HTR5A ag – counter-screen for OPRM1-OPRD1 agonists: human HTR5A agonism; 0.61% of 340,000 active; P47898; HTR5A agonist assay, luminescence, cell-based; activation, % at 9.3 µM; in the data active means activation mostly above about 9.5%, no sharp cut-off; inactive means mostly below about 7.6%
MOR-DOR inv ag – mu-delta opioid heterodimer inverse agonism; AID 504357; 0.21% of 340,000 active; cell-based MOR-DOR heterodimer luminescence; inhibition, % at 9.3 µM; P35372+P41143; in the data active means inhibition above about 22%, passing the limit was not always enough
MC4R antagonist – antagonists of human melanocortin 4 receptor (MC4R). 0.48% of 360,000 active. MC4R-expressing cells, MTII-stimulated cAMP, LANCE TR-FRET. P32245. inhibition, % at 6.5 µM;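 active means inhibition above its plate's cutoff, the mean of tested wells on that plate plus 3 SD, cut at about 29% in these data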
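Assay system: human MC4R-expressing U2OS cells; reagent: Melanotan II stimulation of cells; dosing: 6.5 µM single dose; timing: compound 30 min, challenge 1 h, detection 1 h; signal: TR-FRET cAMP assay; replicates: one well per compound, no replicates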
HTR5A inv ag – HTR5A inverse agonism, opioid heterodimer counter-screen; P47898; HTR5A cell line, luminescence; inhibition, % at 9.3 µM; 0.083% of 340,000 active; in the data active means inhibition mostly above about 23%, no sharp cut-off; inactive means mostly below about 18%
MC4R barr agon – agonists of human melanocortin 4 receptor (MC4R) beta-arrestin. P32245. U2OS MC4R beta-arrestin complementation, luminescence; percent of melanotan II response, DMSO zero. activation, % at 8.9 µM. 0.98% of 360,000 active;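 active means activation above a per-plate cutoff, the mean activation of sample wells on that plate plus 3 SD, cut at about 8% in these data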
MOR-DOR ag-1 – OPRM1-OPRD1 heterodimerization agonism; activation, % at 9.3 µM; 0.3% of 340,000 active; P35372+P41143; cells, luminescence
MOR-DOR ag-2 – opioid heterodimer agonism, HTR5A counter-screen. U2OS counter-screen cells, complementation luminescence, 3 h. AID 504913. shares compounds with HTR5A ag. 13% of 800 active. activation, % at 9.3 µM
HTR5A ag conf – confirmation of human HTR5A agonists; activation, % at 9.3 µM; HTR5A agonist cell assay, luminescence; AID 504915; shares compounds with HTR5A ag; 17% of 800 active; in the data active means activation above about 17%
cAMP nonselect – counter-screen for MC4R antagonists: nonselective cAMP signaling inhibitors; shares compounds with MC4R antagonist; parental U2OS, forskolin cAMP, LANCE TR-FRET; inhibition, % at 6.5 µM; 26% of 1,600 active; AID 602193;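 active means mean inhibition over triplicates above the low-control well mean plus 3 SD, set per campaign, cut at about 13% in these data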;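 further: signal is single emission at 671 nm which falls as cellular cAMP rises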
MC4R cAMP antag – human MC4R cAMP antagonism confirmation; inhibition, % at 6.5 µM; MC4R-expressing cells, MTII-stimulated cAMP, TR-FRET; 27% of 1,600 active; shares compounds with MC4R antagonist; AID 602195; in the data active means inhibition above about 29%
MC4R barr conf – human MC4R beta-arrestin agonism confirmation; shares compounds with MC4R barr agon; U2OS MC4R beta-arrestin recruitment, luminescence; scaled DMSO 0%, Melanotan II 100%; activation, % at 8.9 µM; 31% of 2,400 active; AID 602192;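 active means mean activation across replicates above the hit cutoff set in the earlier primary screen, cut at about 8% in these data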
MOR DOR agonist – OPRM1-OPRD1 heterodimer agonism counter-screen | 5.8% of 2,400 active | shares compounds with MC4R barr agon | U2OS PathHunter beta-arrestin, beta-gal luminescence; percent of deltorphin B response, DMSO zero | AID 602194 | activation, % at 9.2 µM;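 active means mean activation across replicates exceeds the hit threshold derived in the earlier primary screen, cut at about 18% in these data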
A number is an active result; . = inactive; / = not tested or not shown. A selection: hits, their analogues and other compounds. The true share with any hit is near 2.4%. Unless noted, no stated cut-off is given here; in the data, active means activation above about 18%; inactive means the rest.

SMILES | HTR5A ag | MOR-DOR inv ag | MC4R antagonist | HTR5A inv ag | MC4R barr agon | MOR-DOR ag-1 | cAMP nonselect | MC4R cAMP antag | others
CC(=O)c1cccc(NC(=O)COC(=O)[C@@H](NC(=O)OCc2ccccc2)C(C)C)c1 | . | . | . | . | . | . | / | /
CC(NC(=S)NCc1ccccc1)C12CC3CC(CC(C3)C1)C2 (stereo unspecified) | . | . | . | . | . | . | / | /
CN(C)C(=O)COC(=O)[C@H](Cc1ccccc1)NC(=O)c1ccco1 | . | . | 28.7 | . | . | . | 13.8 | .
Cc1cccc(NC(=O)c2cc(NC(=O)c3ccco3)ccc2N2CCCCC2)c1 | . | . | . | . | . | . | / | /
Cc1nn(CC(=O)NNC(=O)c2ccccc2F)c([N+](=O)[O-])c1Br | / | / | 37.2 | / | . | / | . | .
Cc1nc(NC(=O)c2cc3ccccc3o2)ccc1Br | 22 | . | . | . | 11 | . | / | / | MOR-DOR ag-2=.;HTR5A ag conf=.;MC4R barr conf=.;MOR DOR agonist=.
CCn1ncc(S(=O)(=O)Nc2cccnc2)c1C | . | . | . | . | . | . | / | /
CCOC(=O)Nc1ccc(Oc2ccccc2)cc1 | . | . | . | . | . | . | / | /
NC1=NC(=O)/C(=C/c2cn(Cc3ccccc3)c3ccccc23)S1 | 16 | . | . | . | 11 | . | / | / | MOR-DOR ag-2=.;HTR5A ag conf=17;MC4R barr conf=.;MOR DOR agonist=.
Cn1cc(CNCc2cn[nH]c2-c2ccc(F)cc2)c(-c2ccc3c(c2)OCCO3)n1 | . | . | . | . | . | . | / | /
COCCCn1c(=O)/c(=C\c2cccc(OC)c2OC)s/c1=C(/C#N)C(=O)Nc1ccc(C(=O)O)cc1 | . | . | 29 | . | . | . | . | .
C/C(=C\c1ccco1)C1C(C#N)=C(N)Oc2n[nH]c(-c3ccccc3)c21 (stereo unspecified) | . | . | . | . | . | . | / | /
COc1cc(/C=C2\SC(=S)N(C(C(=O)O)c3ccccc3)C2=O)ccc1O (stereo unspecified) | . | . | . | . | . | . | / | /
Cc1ccc(NC(=O)COC(=O)C2CC2)cc1Cl | . | . | . | . | . | . | / | /
Cc1cc([N+](=O)[O-])nn1Cc1noc(C(=O)NCc2ccc3c(c2)OCO3)n1 | . | . | . | . | . | . | / | /
CCCN(CCC)S(=O)(=O)c1ccc(Cl)c([N+](=O)[O-])c1 | . | . | 41 | . | . | . | 31 | 50
Cc1ccc(O)c(NC(=O)c2noc3c2CCCCC3)c1 | . | . | 31 | . | . | . | . | .
CCCCNC(=O)[C@@H]1CC=C[C@@H]2CCN(Cc3ccc(Cl)c(Cl)c3)C(=O)[C@@H]21 | . | . | . | . | . | . | / | /
COc1cc(/C=C2/CC/C(=C/c3ccc(O)c(OC)c3)C2=O)ccc1O | 23 | . | . | . | 55 | . | / | / | MOR-DOR ag-2=.;HTR5A ag conf=.;MC4R barr conf=32;MOR DOR agonist=18
c1ccc(-c2cc(-c3nnc4n3N=C(c3ccc5ccccc5c3)CS4)[nH]n2)cc1 | 15 | . | . | . | 32 | . | / | / | MOR-DOR ag-2=.;HTR5A ag conf=.;MC4R barr conf=14;MOR DOR agonist=.
Cc1cc(C)cc(OCC(=O)Nc2nc(-c3ccccn3)cs2)c1 | 21 | . | . | . | 12 | . | / | / | MOR-DOR ag-2=.;HTR5A ag conf=64;MC4R barr conf=.;MOR DOR agonist=.
CCn1c(C(=O)O)c(CC(=O)Nc2ccc(Br)cc2C)c2ccccc21 | . | . | 29 | . | . | . | . | .
COc1cccc(N2CCN(C(=O)CCCCCn3c(=S)[nH]c4cc5c(cc4c3=O)OCO5)CC2)c1 | 21 | . | . | . | 35 | . | / | / | MOR-DOR ag-2=.;HTR5A ag conf=21;MC4R barr conf=14;MOR DOR agonist=21
CC(C)(C)OC(=O)C[C@@H]1C/C=C\C[C@H](CC(=O)N(CCO)Cc2ccccc2)C(=O)NC[C@H](c2ccccc2)OC1=O | . | . | . | . | . | . | / | /
O=C(Oc1cncc(Cl)c1)c1sccc1Cl | . | . | 33 | . | . | . | . | .
SMILES | HTR5A ag | MOR-DOR inv ag | MC4R antagonist | HTR5A inv ag | MC4R barr agon | MOR-DOR ag-1 | cAMP nonselect | MC4R cAMP antag | others
Cc1ccnc(N/C=C(\C#N)c2nc(-c3cccc(Br)c3)cs2)c1 | . | . | . | . | . | . | / | /
NS(=O)(=O)c1cccc(NC(=O)COC(=O)CC2CC3CCC2C3)c1 (stereo unspecified) | . | . | . | . | . | . | / | /
O=C(CS(=O)c1ccc(C(F)(F)F)cc1[N+](=O)[O-])Oc1ccc(Cl)cc1 (stereo unspecified) | . | . | 33 | . | . | . | . | .
Cc1cc(C)n(-c2nc(Nc3ccccc3)nc(-n3nc(C)cc3C)n2)n1 | . | . | . | . | . | . | / | /
COc1cccc2cc(C(=O)C3=C(O)C(=O)N(Cc4ccco4)C3c3cccnc3)oc12 (stereo unspecified) | . | . | 28.7 | . | . | . | 26.9 | 44.5
N/C(=N\OC(=O)c1ccc(Cl)cc1Cl)c1cccnc1 | . | . | . | . | . | . | / | /
Cc1ccc(NC(=O)C2C3/C=C\CCCCC32)cc1C (stereo unspecified) | 20 | . | . | . | 19 | . | / | / | MOR-DOR ag-2=.;HTR5A ag conf=.;MC4R barr conf=.;MOR DOR agonist=.
CN(C)c1ccc(S(=O)(=O)NCC(=O)OCC(=O)Nc2cc(Cl)cc(Cl)c2)cc1[N+](=O)[O-] | . | . | 31 | . | . | . | 19 | 30
COc1ccc(CC(N)c2csc(NC(=O)NCc3ccccc3)n2)cc1 (stereo unspecified) | / | / | . | / | . | / | / | /
Cc1ccc(NC(=S)N2CCN(Cc3ccccc3)CC2)c(C)c1 | . | . | . | . | . | . | / | /
CCOC(=O)c1ccc2ncc(C(=O)OCC)c(Nc3ccc(N4CCOCC4)cc3)c2c1 | . | . | 47.6 | . | . | . | . | 48.1
COc1cc(NC(=O)c2cc3ccccc3o2)ccc1NC(=O)c1ccco1 | . | . | . | . | . | . | / | /
CCc1ccc(OCC(=O)Nc2cccc3nsnc23)cc1 | . | . | . | . | . | . | / | /
COc1cc(NC(=O)COc2ccccc2[N+](=O)[O-])ccc1NC(=O)c1cccs1 | 16 | . | . | . | 38 | . | / | / | MOR-DOR ag-2=.;HTR5A ag conf=.;MC4R barr conf=18;MOR DOR agonist=.
